pPAFAH FP inh – inhibitors of human plasma PAF acetylhydrolase (pPAFAH); inhibition, % at 3.39 µM; Q13093; AID 463082; recombinant pPAFAH, FP-rhodamine probe fluorescence polarization; 330,000 tested, 1.5% active;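 active = inhibition above the mean inhibition across the screen plus 3 SD, cut at about 25% in these data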;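 note: inhibitors block binding of the rhodamine activity-based probe so polarization drops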
Target sequence (Q13093 whole entry, looked up): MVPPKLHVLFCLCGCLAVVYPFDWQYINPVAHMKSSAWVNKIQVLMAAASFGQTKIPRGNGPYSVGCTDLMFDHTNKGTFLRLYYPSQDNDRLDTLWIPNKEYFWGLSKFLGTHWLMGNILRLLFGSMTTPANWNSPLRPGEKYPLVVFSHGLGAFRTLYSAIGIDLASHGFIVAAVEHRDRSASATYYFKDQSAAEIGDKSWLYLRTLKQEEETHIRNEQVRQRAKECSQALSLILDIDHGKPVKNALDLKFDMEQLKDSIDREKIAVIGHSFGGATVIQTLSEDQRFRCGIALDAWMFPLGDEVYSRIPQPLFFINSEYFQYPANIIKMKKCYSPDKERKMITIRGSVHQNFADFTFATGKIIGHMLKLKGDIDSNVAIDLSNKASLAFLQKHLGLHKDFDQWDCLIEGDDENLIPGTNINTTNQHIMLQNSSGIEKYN
PAFAH1B3 FP inh – inhibitors of human PAFAH1B3. 340,000 tested, 0.28% active. recombinant PAFAH1B3, FP-rhodamine probe, fluorescence polarization. inhibition, % at 3.39 µM. Q15102;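 active = inhibition above the screen-wide average of all tested compounds plus 3 SD, cut at about 25% in these data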
PAFAH1B2 FP inh – inhibitors of human PAFAH1B2 | 340,000 tested, 1.2% active | recombinant PAFAH1B2, FP-rhodamine activity probe, fluorescence polarization | P68402 | inhibition, % at 3.39 µM | AID 492953;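 active = inhibition above the mean of all tested compounds plus 3 SD, cut at about 24% in these data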
ARFGAP1 inhibitor – rat ARFGAP1 inhibition; AID 651572; 360,000 tested, 0.26% active; Q62848; inhibition, % at 16.5 µM; Arfgap1-stimulated ARF1 GTP hydrolysis, GDP FP detection;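 active = inhibition above a per-plate limit, mean inhibition of low control wells plus 3 SD, cut at about 25% in these data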
Target sequence (Q62848 1-136 limits assumed): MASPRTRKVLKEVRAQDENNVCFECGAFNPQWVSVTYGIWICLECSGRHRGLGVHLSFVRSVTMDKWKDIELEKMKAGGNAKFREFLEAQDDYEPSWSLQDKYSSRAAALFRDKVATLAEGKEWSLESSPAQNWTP
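Assay system: Rat Arfgap1 GAP domain (His6, aa 1-136), purified enzyme | Buffer or medium: HEPES 25 mM pH 7.5, NaCl 150 mM, MgCl2, DTT | Schedule: GTP hydrolysis reaction 2 h at 25 °C | Signal: FP of antibody-bound GDP Alexa 633 tracer, ex 620/em 688 nm | Measure: Percent inhibition of Arfgap1-stimulated GTP hydrolysis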
PAFAH2 FP inh – inhibitors of human PAFAH2. Q99487. recombinant PAFAH2, FP-rhodamine activity probe, fluorescence polarization. inhibition, % at 3.39 µM. 340,000 tested, 0.99% active. AID 492956;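 active = inhibition above the mean over all tested compounds plus 3 SD, cut at about 30% in these data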;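 note: inhibitors block probe labeling of enzyme so polarization drops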
ASAP1 GAP inh – inhibitors of human ASAP1 ArfGAP activity | inhibition, % at 16.5 µM | AID 624377 | ASAP1-stimulated ARF1 GTP hydrolysis, GDP FP detection | Q9ULH1 | 360,000 tested, 0.19% active; in the data active = inhibition above about 25%
ARFGAP1 confirm – rat ARFGAP1 inhibition, confirmed | shares compounds with ARFGAP1 inhibitor | AID 651608 | 890 tested, 30% active | inhibition, % at 16.5 µM | ARFGAP1-stimulated ARF1 GTP hydrolysis, GDP tracer FP;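 active = average inhibition over triplicates above the hit cutoff set in the earlier primary screen, cut at about 25% in these data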
Of the large screens only hits and unclear results are named; the others gave an inactive call (follow-up assays come after a bar, where shown); ! = repeats disagree. Most compounds without a hit are left out; they make up all but 2.7% or so of the library.

O=C(OCC(=O)N1CCCCC1)c1ccccc1SCC(=O)N1CCCCC1	none
O=C1NC[C@H](CCCCN2CCN(Cc3ccccc3)C(=O)C2=O)N(CC2CCCCC2)C1=O	none (no result: pPAFAH FP inh, PAFAH1B3 FP inh, PAFAH1B2 FP inh, PAFAH2 FP inh)
Cc1c(C)c2ccc(OCC(=O)NCCc3c[nH]c4ccccc34)c(C)c2oc1=O	ARFGAP1 inhibitor 25 | ARFGAP1 confirm inactive
Cc1ccc2cc(CCNC(=O)C(C)(C)C)c(=O)[nH]c2c1	ARFGAP1 inhibitor 27.5 | ARFGAP1 confirm inactive
COc1ccc2oc(C(=O)OCC(=O)NC3CC3)c(C)c2c1	none
O=C(CN(C(=O)c1csnn1)c1ccccc1F)NCc1ccc2c(c1)OCO2	ARFGAP1 inhibitor 25 | ARFGAP1 confirm inactive
Cc1sc(NC(=O)CSc2nnc(COc3ccccc3)n2C)c(C#N)c1C	ARFGAP1 inhibitor 25 | ARFGAP1 confirm inactive
O=C(CSc1ccc(Cl)cc1)Nc1ccc(-c2nc3ccccc3[nH]2)cc1	ARFGAP1 inhibitor 25.4 | ARFGAP1 confirm inactive
CN(C)c1ccc(NC(=O)CSc2nc(N)c(C(=O)Nc3ccc(N(C)C)cc3)s2)cc1	ARFGAP1 inhibitor 25.4 | ARFGAP1 confirm inactive
C[C@@H]1CCCCO[C@H](CN(C)Cc2ccc(C(=O)O)cc2)[C@H](C)CN([C@@H](C)CO)C(=O)c2cc(NC(=O)Nc3ccc(C(F)(F)F)cc3)ccc2O1	ARFGAP1 inhibitor 25.1 (no result: pPAFAH FP inh, PAFAH1B3 FP inh, PAFAH1B2 FP inh, PAFAH2 FP inh) | ARFGAP1 confirm inactive
O=c1nc2s/c(=C\c3ccc(-c4ccccc4[N+](=O)[O-])o3)c(=O)n2nc1-c1ccccc1	none (no result: pPAFAH FP inh)
O=C(CC1C[C@H](C(=O)N2CCOCC2)[C@@]2(CCC3CCCC3)c3[nH]c4ccccc4c3CCN2C1=O)NCc1cccc(C(F)(F)F)c1 (stereo partly drawn)	none (no result: pPAFAH FP inh)
COc1cccc(-c2csc(N3CCN(C(=O)Nc4ccc(Cl)cc4)CC3)n2)c1	ARFGAP1 inhibitor 28.1 | ARFGAP1 confirm inactive
COc1ccc(OC)c([N+](=O)[O-])c1C(N)=O	ARFGAP1 inhibitor 26 | ARFGAP1 confirm inactive
O=C(NCc1cccs1)c1cc2c(s1)-c1ccccc1OC2	ARFGAP1 inhibitor 47 | ARFGAP1 confirm 47
O=C(Nc1cccc(S(=O)(=O)NCc2ccco2)c1)c1cc(-c2ccc(F)cc2)nc2ccccc12	none
Clc1ccc2c(N/N=C/c3cccc(Br)c3)ccnc2c1	ARFGAP1 inhibitor 38 | ARFGAP1 confirm 63
Nc1ccc2nc(-c3cccc(-c4nc5ccc(N)cc5[nH]4)c3)[nH]c2c1	PAFAH1B3 FP inh 31, PAFAH1B2 FP inh 24, ARFGAP1 inhibitor 60 | ARFGAP1 confirm 106
Cc1ccc2cc(C)c3nnc(SCC(=O)Nc4nc5c(s4)CCCC5)n3c2c1C	ARFGAP1 inhibitor 27 | ARFGAP1 confirm inactive
O=[N+]([O-])c1ccc2[nH]cc(S(=O)(=O)N3CCN(c4cccc(Cl)c4)CC3)c2c1	none
O=C1c2c(O)ccc(O)c2C(=O)c2c(NCCNCCO)ccc(NCCNCCO)c21	ARFGAP1 inhibitor 25.1! | ARFGAP1 confirm 56.1
CN(C(=O)c1ccc(NC(=O)C2CCN(C(=O)OC(C)(C)C)CC2)cc1)C1CC1	ARFGAP1 inhibitor 24.6 | ARFGAP1 confirm inactive
Oc1c(N=Nc2ccc(F)cc2)ccc2ccccc12	none
S=c1[nH]nc(CSCCOc2ccccc2)o1	none
CCOc1ccc(C(=O)NC(C(=O)N2CCC2)C(C)C)cc1 (stereo not drawn)	none (no result: pPAFAH FP inh)
O=C(COC(=O)c1ccccc1SCC(=O)N1CCCC1)NC1CCS(=O)(=O)C1 (stereo not drawn)	none
Cc1cc(C)cc(C(O)c2ncc(-c3ccccc3C(F)(F)F)[nH]2)c1 (stereo not drawn)	none (no result: pPAFAH FP inh, PAFAH1B3 FP inh, PAFAH1B2 FP inh, PAFAH2 FP inh)
Cc1cc(S(=O)(=O)N2CCN(CC(=O)N(C)Cc3ccccc3)CC2)ccc1Br	none (no result: pPAFAH FP inh)
COC(=O)C1=C(C)N(Cc2cccc(C(F)(F)F)c2)C(=NCc2ccc(OC)cc2)NC1c1ccccc1 (stereo not drawn)	none (no result: pPAFAH FP inh, PAFAH1B3 FP inh, PAFAH1B2 FP inh, PAFAH2 FP inh)
O=c1c2c([nH]c3ccccc13)CCCC2	none

Assay outcomes deposited in PubChem BioAssay by The Scripps Research Institute Molecular Screening Center.
